An excerpt weighted towards active compounds, which were near 1.3% of everything screened.
SDO1 yeast rescue = restores growth of sdo1-depleted yeast; S. cerevisiae sdo1-depleted JHY4D growth rescue, OD600 30 h; active compounds read high; pdr5 snq2 efflux-pump mutant strain; z-score at 10 µM; 140,000 tested, 0.21% active;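 active = z-score above 3 at both the 24 hr and the 30 hr optical density reads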;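 note: z-score against mean and SD of all compound wells on the same plate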
Yeast lifespan up = yeast lifespan extension | 130,000 tested, 0.68% active | S. cerevisiae growth with nicotinamide, OD615; deaD strain in restrictive glucose medium | inhibition of the nicotinamide effect, % at 10 µM | AID 775;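 active = inhibition above a set limit, placed 3 SD over the median of all compounds, cut at about 26% in these data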;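 note: 0% = nicotinamide-treated wells and 100% = cells grown without nicotinamide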
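Assay system: engineered S. cerevisiae DeaD replicative-lifespan strain, galactose-grown log-phase cells; Buffer or medium: CSMM-D glucose medium, restrictive; Probe or stimulus: nicotinamide 1.5 mM; Compound: single dose 10 µM compound, 0.25% DMSO; Schedule: 4 h preincubation then 48 h treatment at 30 °C; Technique: OD615 measurement.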
Efa HMGR inh = blocks class II HMG-CoA reductase of Enterococcus faecalis; AID 1066; purified E. faecalis HMGR, NADPH absorbance 340 nm kinetic; 190,000 tested, 0.41% active; inhibition, % at 10 µM;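 active = inhibition above a set limit, the median over all tested compounds plus 3 SD, cut at about 9.5% in these data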;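 note: enzyme runs in reverse so mevalonate oxidation gives rising NADPH absorbance; 0% = complete reaction with DMSO and 100% = background rate lacking mevalonate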
BB579 growth dn = yeast BB579 growth reduction in restrictive medium; S. cerevisiae BB579 growth, OD615, 48 h; inhibition, % at 10 µM; 140,000 tested, 0.51% active; AID 804;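 active = inhibition above a set limit, 3 SD over the mean compound inhibition, cut at about 44% in these data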
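Assay system – yeast BB579 (DeaD) · Dosing – single compound dose of 10 µM, 0.25% DMSO final · Detection – OD615 turbidity measurement · Buffer or medium – CSMM-D restrictive synthetic medium containing dextrose (glucose) · Benchmarks – positive control amphotericin B 10 µg/mL · Incubation – 48 h exposure, 30 °C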
The depositor's hits bear a star; x = no result shown; [ ] = remark or other dose.

SMILES	SDO1 yeast rescue	Yeast lifespan up	Efa HMGR inh	BB579 growth dn
Cc1ccc(NC(=O)COC(=O)c2ccc(OCc3c(C)noc3C)cc2)cc1S(=O)(=O)N1CCOCC1	0.79	3	-6	-48
Cc1csc(NC(=O)c2ccc3c(=O)n4c(nc3c2)CCCCC4)n1	0.01	4	-4	-19
Cc1cccc(N=Cc2c(O)cc(C)oc2=O)c1	x	x	0	x
Cc1ccc(Cl)cc1NC(=O)Nc1cccs1	x	x	3	x
COc1ccc(OCC(=O)NNC(=O)c2cccc(S(=O)(=O)N(C)C)c2)cc1	0.69	31*	-3	-26
Clc1ccc(CN2CCC(Cc3ccccc3)CC2)cc1	-0.96	1	-1	-14
Cc1cc(O)c(/C=N/Nc2ccc(Cl)cc2)c(=O)o1	-2.1	-28	2	97*
O=c1[nH]ncn1-c1cccc(C(F)(F)F)c1	1.4	-14	-1	-27
O=C1CC(=O)N(c2ccccc2)c2ccccc21	-0.09	0	4	-33
Cc1ccc(F)cc1NC(=O)c1cnccn1	x	x	3	x
CC(=O)CC1=NC(C)(C)Cc2ccccc21	x	x	12.1*	x
COc1ccc(OC)c(NC(=O)c2nc(-c3ccccc3)oc2C)c1	x	x	-2	x
NC(=O)c1ccc(N=Cc2ccc([N+](=O)[O-])s2)cc1	-1.6	-11	-2	100*
CCc1ccc(S(=O)(=O)Nc2cc(SCC(=O)O)c(O)c3ccccc23)cc1	x	x	10.3*	x
Cc1ccc(CN(C)CC(=O)Nc2ccc3c(c2)CCC3)cc1	x	x	14*	x
COc1ccccc1CNC(=O)C(CCSC)NS(=O)(=O)c1ccc2c(c1)oc(=O)n2C (centres undefined)	0.58	87*	-6	-9
CCOC(=O)c1cnc(-n2nc(C)cc2C)nc1NC1CCCCC1	-3.3	-13	-5	98*
O=c1c2c3c(sc2ncn1/N=C/c1ccc([N+](=O)[O-])o1)CCCC3	-2.4	65*	-1	25
O=C(Nc1ccccn1)c1c(O)c2cccc3c2n(c1=O)CCC3	0.55	0	-4	-18
CC(=O)NC(Cc1cccc(F)c1)C(=O)NC1CCN(c2ncccc2[N+](=O)[O-])CC1 (centres undefined)	x	x	15.5*	x
O=C(CC1C(=O)NCCN1CC1CCCCC1)NCc1cccc(F)c1F (centres undefined)	x	x	-1	x
Clc1cccc(CN2CCC(Cc3ccccc3)CC2)c1	0.54	-5	14*	-22
S=C(NCCCN1CCOCC1)NC1CC1	x	x	0	x
O=C(O)COc1ccc(/C=N/Nc2nc(Nc3ccccc3)nc(N3CCCCC3)n2)cc1	x	x	-1	x
Cc1cc(O)c(/C=N/Nc2cccc(Cl)c2)c(=O)o1	-1.3	-26	1	98*
SMILES	SDO1 yeast rescue	Yeast lifespan up	Efa HMGR inh	BB579 growth dn
O=C(NNC(=O)C1CCN(S(=O)(=O)c2ccc(Cl)cc2)CC1)c1ccc(Cl)cc1	-0.53	-8	0	-48
CCCc1cc(C(=O)Cc2ccc(F)cc2)c(O)cc1O	-3.2	-23	0	92*
Cc1cc(C)cc(N=Cc2ccc([N+](=O)[O-])s2)c1	-2.1	-11	2	100*
Cc1cc(O)c(/C=N/Nc2ccccc2Cl)c(=O)o1	-2.6	-32	2	98*
O=C(Nc1nnc(-c2ccccc2)o1)c1cc(Cl)sc1Cl	-0.91	5	2	-23
CCOC(=O)C1CCN(C(=O)c2c(-c3ccccc3)noc2C)CC1	x	x	14.2*	x
O=C1CC(=O)N(c2ccccc2)N1c1ccccc1	-0.13	28*	-4	-14
O=C(Nc1nccs1)c1ccc2c(=O)n3c(nc2c1)CCCCC3	-1.7	51*	-4	-34
O=C(Nc1cc(C(F)(F)F)ccc1Cl)C(Sc1cccc[n+]1[O-])c1ccccc1 (centres undefined)	0.44	-8	-6	93*
Cc1cc(O)c(/C=N/OCc2ccc(Cl)cc2Cl)c(=O)o1	x	x	-7	x
O=C(NCc1ccco1)C1CCCN(S(=O)(=O)c2ccc(Br)cc2)C1 (centres undefined)	x	x	10.6*	x
O=C(Nc1cc(C(F)(F)F)ccc1Cl)C(Sc1nnc(-c2cccs2)o1)c1ccccc1 (centres undefined)	1.1	0	-8	-28
COC(=O)c1ccc(CN2CCN(CC=C(C)C)C(CCO)C2)cc1 (centres undefined)	x	x	-3	x
Cc1cc(OCc2ccc(C(=O)NN=C3CCCC3)cc2)ccc1Cl	-2	-6	0	97*
C=CCn1c(C)cc(C(=O)CSc2nnc(NCc3ccccc3)s2)c1C	-2.2[9.2 µM]	-9	-1	64*
COC(=O)Cc1cc(=O)n2[nH]cnc2n1	-0.56	-28	30*	-5
C=CCn1c(C)cc(C(=O)CSc2nc3ccccc3c(=O)[nH]2)c1C	-2.8	69*	-5	-61
O=C(Nc1nnc(-c2ccc(F)cc2)o1)c1cc(Cl)sc1Cl	-2.3	-4	0	66*
CC(C)(C)c1ccc(C(=O)O)c(C(=O)c2ccccc2)c1	x	x	-3	x
CC(=O)/C=C/n1c(=S)oc2ccccc21	-0.55	39*	-5	21
CCc1cc(C(=O)Cc2ccc(F)cc2)c(O)cc1O	-1.2	-4	1	-43
Cc1ccc(NC(=O)CC2C(=O)N(Cc3ccccc3)C(=S)N2NC(=O)c2ccccc2)c(C)c1 (centres undefined)	-0.52	0	-1	-30
Cc1n[nH]c(=O)n1-c1cccc(C(F)(F)F)c1	-0.45	75*	5	-10
COc1ccc2c(CC(=O)NC3CCCc4ccccc43)coc2c1 (centres undefined)	-0.34	6	-7	-25
c1ccc(-c2ccc(-c3ccccn3)nn2)nc1	-0.16	-10	-7	68*
SMILES	SDO1 yeast rescue	Yeast lifespan up	Efa HMGR inh	BB579 growth dn
O=C(COc1ccc(OCc2ccccc2)cc1)NN=C1CCCC1	x	x	5	x
Cc1ccc(S(=O)(=O)N(C)C)cc1NC(=S)N1CCCCC1CO (centres undefined)	x	x	1	x
O=[N+]([O-])c1ccc(C=Nc2ccc(Cl)c([N+](=O)[O-])c2)s1	x	x	2	x
COc1cccc(/C=N/N2C(=O)CSC2=S)c1O	-0.82	-4	-2	72*
c1ccc2sc(N3CCCN(Cc4nc(-c5cnccn5)no4)CC3)nc2c1	x	x	-3	x
CN(C)S(=O)(=O)c1cc(NC(=O)CN2CCN(c3ccccc3F)CC2)ccc1Cl	x	x	-4	x
CCC1C/C(=C\c2cccnc2)C(=O)/C(=C/c2cccnc2)C1 (centres undefined)	-0.73	84*	-3	-13
COc1ccc(N(C)S(=O)(=O)c2cccc(C(=O)NC3CCCC3)c2)cc1	x	x	-3	x
O=C1/C(=C/c2cccnc2)CCC/C1=C\c1cccnc1	-0.93	74*	-2	2
COC(=O)[C@@]1(Cc2ccc(F)cc2)[C@H]2c3cc(C(=O)N(C)C)n(Cc4nc5ccccc5[nH]4)c3C[C@H]2CN1C(=O)c1ccccc1	0.61	8	11*	-36
CCc1ccc(CN(C)CC(=O)Nc2ccc3c(c2)CCC3)cc1	x	x	-6	x
O=C(Nc1nccs1)c1c(O)c2cccc3c2n(c1=O)CCC3	-2.4	30*	-3	-23
CC(C)CC(=O)/C=C/n1c(=S)oc2ccccc21	-0.42	0	1	-17
